Exocytosis inh: lytic granule exocytosis inhibition. TALL-104 LAMP-1 surface exposure, flow cytometry; cells stimulated with thapsigargin and PMA. inhibition, % at 10 µM. actives 0.66% (n = 360,000). AID 651702;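 active = inhibition above about 55%, limit read from the data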
CSN deneddyl inh: inhibitors of human CSN-mediated cullin deneddylation | Q92905 | AID 651999 | actives 0.38% (n = 360,000) | inhibition, % at 12.5 µM | Purified CSN, SCF-Nedd8-OG deneddylation, fluorescence polarization;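 active = pattern-corrected inhibition above about 35%, with an unprinted fluorescence ratio check between 0.5 and 1.5, limit read from the data, passing the limit was not always enough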
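Test system: Human Csn5 produced in HEK293T cells | Compound: 12.5 µM single point | Times: 90 min, room temperature | Signal: Fluorescence polarization readout | Read-out basis: % inhibition of substrate cleavage by Csn5 | Controls: no-enzyme wells high, enzyme-with-substrate wells low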
HNF4A DNA FP: change in binding of human HNF4 alpha to DNA. activity change, % at 10 µM. P41235. AID 1224865. HNF4a-FITC DNA binding, fluorescence polarization, 1 h. actives 0.3% (n = 360,000); in the data active = activity change above about 30%, passing the limit was not always enough
Target sequence (P41235 whole entry, looked up): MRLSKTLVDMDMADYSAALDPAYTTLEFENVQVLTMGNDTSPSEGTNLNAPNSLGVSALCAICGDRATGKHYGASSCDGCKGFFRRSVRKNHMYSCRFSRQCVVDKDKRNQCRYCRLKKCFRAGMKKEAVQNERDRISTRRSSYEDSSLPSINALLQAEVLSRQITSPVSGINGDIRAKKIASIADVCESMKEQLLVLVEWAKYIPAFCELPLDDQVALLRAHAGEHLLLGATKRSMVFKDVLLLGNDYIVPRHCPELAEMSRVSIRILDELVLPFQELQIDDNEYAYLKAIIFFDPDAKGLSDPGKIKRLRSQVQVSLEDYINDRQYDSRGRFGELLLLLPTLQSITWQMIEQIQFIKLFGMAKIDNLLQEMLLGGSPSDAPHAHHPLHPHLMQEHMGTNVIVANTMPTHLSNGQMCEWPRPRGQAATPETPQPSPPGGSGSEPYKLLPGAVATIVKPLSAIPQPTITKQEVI
Myeloid diff MLP: myeloid differentiation induction; calls only at 10 µM; actives 1% (n = 360,000); ER-HoxA9 myeloid progenitors, lysozyme-GFP differentiation, flow cytometry;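 active = normalized GFP-positive differentiation at or above the plate's own cutoff, the solvent-only control mean plus 3 SD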;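 also: cells exposed to compound for four days before flow analysis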
A number is an active result; 0 = inactive; ? = inconclusive; - = no result shown; + = active, no number; ! = repeats disagree. Compounds with a hit are over-represented: about 2.2% of the library has one in this group of screens.

SMILES	Exocytosis inh	CSN deneddyl inh	HNF4A DNA FP	Myeloid diff MLP
Oc1[nH]c2ccccc2c1N=Nc1nc(Nc2ccccc2)nc(N2CCOCC2)n1	0	0	0	0
CC(C)N(Cc1ccccc1)C(=O)COC(=O)C1CCCCC1	0	0	0	0
Cn1cnnc1SCC(=O)Nc1ccccc1	0	0	0	0
COP(=O)(OC)c1nc(-c2cccc3ccccc23)oc1NCc1ccccc1	0	85	0	0
O=C(N/N=C\c1c(O)ccc2ccccc12)c1cncc(Br)c1	80	0	0	?
COc1ccc(NC(=O)Cn2nnc(C(=O)NCc3cccs3)c2N)cc1OC	0	0	0	0
Cc1cccc(C)c1NC(=O)CNC(=O)C(Cc1ccccc1)NC(=O)c1ccccc1 (centres undefined)	0	0	0	0
CCOc1ccc(N=Nc2c(=O)[nH]n3c(=O)c4c([nH]c23)CCCC4)cc1	0	0	0	+
CCCOc1ccccc1/C=C(\C#N)C(=O)Nc1cccc(C)n1	0	0	0	+
N#Cc1cc(C(=O)c2cc(F)ccc2O)cn(-c2nccs2)c1=O	0	0	0	+
CC(C)Nc1nc(NC(C)C)nc(NS(=O)(=O)c2ccc(N)cc2)n1	0	0	0	0
CN1CCCN(S(=O)(=O)c2ccccc2)c2nc3ccccc3nc21	0	0	0	+
Cc1ccc(Nc2nc(C(=O)N3CCC(C(=O)NCCN4CCOCC4)CC3)cs2)cc1	0	0	0	0
C#CC[N+]1(CC#Cc2ccccc2)CCCCC1	0	0	0	0
CS(=O)(=O)NCCNC(=O)c1cc(OCC(F)(F)F)ccc1OCC(F)(F)F	0	0	0	0
Cc1ccc(S(=O)(=O)N(C(=O)c2ccncc2)c2ccc(OC(=O)c3ccncc3)c3ccccc23)c(C)c1	100	0	0	0
CC(C)CNS(=O)(=O)c1ccc(CCC(=O)NCc2cccnc2)cc1	0	0	0	+
CCCCCCCCCCCCCCC[C@@H](O)[C@@H](N)CO	0	84	121	0
N#CCSc1ccccc1NC(=O)COc1ccc(-c2nnco2)cc1	0	0	0	+
CC(=O)N/C(=N/c1nc(C)cc(C)n1)Nc1ccc(C)cc1C	66	0	0	0
CC1(C)O[C@@H]2C[C@H]3[C@@H]4C[C@H](F)C5=CC(=O)C=C[C@]5(C)[C@H]4[C@@H](O)C[C@]3(C)[C@]2(C(=O)CO)O1	0	0	0	?
C#CCOCCOCCOCCNc1nc(N2CCN(C(=O)CCCCCCCCCCNC(=O)[C@H]([C@@H](C)CC)n3cc(CCCCN=C(N)N)nn3)CC2)nc(N2CCN(C(=O)CCCCCCCCCCNC(=O)[C@@H]([C@H](C)O)n3cc(C)nn3)CC2)n1	0	97	0	0
Nc1nc(N)c(Cc2ccc(Cl)cc2Cl)c(N)n1	0	0	0	+
CCCN(CCC)C(=O)CC(c1ccccc1)c1ccc(C)cc1O (centres undefined)	0	0	0	0
COc1ccc(/C=C(\C#N)C(=O)N2COCC2(C)C)cc1	56	0	0	0
SMILES	Exocytosis inh	CSN deneddyl inh	HNF4A DNA FP	Myeloid diff MLP
C#CCOCCOCCOCCNc1nc(N2CCN(C(=O)CCCCCCCCCCNC(=O)[C@H](CCCCN)n3cc(C)nn3)CC2)nc(N2CCN(C(=O)CCCCCCCCCCNC(=O)[C@@H]([C@H](C)O)n3cc(C)nn3)CC2)n1	0	0	0	0
Cc1cc(O)c(S(=O)(=O)c2ccccc2)c(C)c1NS(=O)(=O)c1ccccc1	0	0	0	0
C=CC(=O)N(CCC)C(c1ccccc1)c1ccccc1OC (centres undefined)	0	0	0	0
COC(=O)c1ccc(COC(=O)C2CCN(S(=O)(=O)c3ccccc3C(=O)OC)CC2)cc1	0	0	0	0
COc1ccc(CN2CCN(S(=O)(=O)c3ccc(NC(C)=O)cc3)CC2)c(OC)c1OC	0	0	0	+
N#Cc1ccc(-c2ccco2)nc1SCC(=O)c1ccc(Cl)cc1	0	0	0	+
Brc1cccc(-c2nc3ccc(Br)cn3c2Cc2ccsc2)c1	0	0	0	0
O=C1C=CC(=O)N1CCNc1ncc(C(F)(F)F)cc1Cl	0	0	0	?
COc1cccc(N2CCN(C(C)C(=O)NC34CC5CC(CC(C5)C3)C4)CC2)c1 (centres undefined)	0	0	0	+
Cc1ccc(Cc2c(-c3cccc(Cl)c3)nc3ccc(Cl)cn23)cc1	0	39	0	0
COc1ccc(CNc2ccc(C)cc2)cc1Br	0	0	0	0
Cc1nc(Cc2nnc(SCC(=O)N3CCN(c4ccc(O)cc4)CC3)o2)cs1	0	0	0	+
CC(=O)Nc1ccc(S(=O)(=O)N2CN(c3ccc(C)cc3)c3nc4ccccc4nc32)cc1	0	0	0	0
Cn1c(-c2cccc([N+](=O)[O-])c2)cnc1NCc1cccc([N+](=O)[O-])c1	0	0	0	0
CCn1c(COc2cccc(C)c2C)nnc1SCC(=O)Nc1cc(C)on1	0	0	0	0
CCOC(=O)CC(=O)c1sc2c(c1N)c(=O)[nH]c(=O)n2-c1ccc(OC)cc1	0	0	0	0
O=C(Nc1nc2c(s1)CN(Cc1ccccc1)CC2)c1cccc(S(=O)(=O)N2CCc3ccccc32)c1	0	0	0	+
Cc1ccc(S(=O)(=O)N(C(=O)c2ccncc2)c2ccc(OC(=O)c3ccncc3)c3ccccc23)cc1	118	0	0	?
Cc1[nH]c2ccccc2c1/C=N/Nc1nc(Nc2ccccc2)nc(N2CCOCC2)n1	0	0	0	+
Cc1ccc(S(=O)(=O)N2C[C@@H]3[C@H]4CC[C@H](C4)[C@@H]3[C@@H](C)[C@@H]2C2CCCCC2=O)cc1 (some centres undefined)	0	0	0	0
COc1ccc(-n2nc3c(c2NC(=O)COc2cccc(OC)c2)CS(=O)(=O)C3)cc1	0	0	0	0
Cc1cc(N2CCCC2)nc(-c2ccccc2O)n1	0	0	0	0
CC(=O)Oc1cc2c(C(=O)NCc3ccncc3)c(C)oc2c2ccccc12	0	0	0	+
Nc1c(-c2ccccc2)nc2ncccn12	0	0	0	0
COc1cc(C=NNC(=O)C(=O)Nc2cccc(Cl)c2)cc(OC)c1O	0	0	0	+
SMILES	Exocytosis inh	CSN deneddyl inh	HNF4A DNA FP	Myeloid diff MLP
CCCCc1nc2cc(C(=O)N3CCN(c4cnccn4)CC3)ccc2o1	0	0	0	0
O=C(N/N=C/c1c(O)ccc2ccccc12)c1cccnc1	0	0	43	?
C[C@H](CO)N1C[C@H](C)[C@@H](CN(C)S(C)(=O)=O)Oc2ccc(NC(=O)Nc3ccccc3)cc2C1=O	0	0	0	0
CCN(CC)CCNc1ccc(CO)c2oc3ccccc3c(=O)c12	0	0	0	+
NC(=O)c1c(NC(=O)c2c(F)cccc2F)sc2c1CCN(Cc1ccccc1)C2	0	0	0	0
Cc1ccc(CS(=O)(=O)c2cn(CC(=O)N3CCOCC3)c3ccccc23)cc1	0	0	0	0
Cc1cccc(/C=N/NC(=O)c2ccccc2OCc2cccc(Br)c2)n1	74	0	0	0
Cc1ccc(NC(=O)c2ccc3nccnc3c2)c(C)c1	0	0	0	0
Cc1ccccc1NC(=O)COC(=O)COc1ccc2ccc(=O)oc2c1	0	0	0	0
Cc1ccc(Nc2nc(C(=O)N3CCC(C(=O)N4CCN(C)CC4)CC3)cs2)cc1	0	0	0	0
COc1cccc(CSc2nc3ccccc3[nH]2)c1	0	0	32	0
COc1ccc(C(c2nnnn2CCc2ccccc2)N2CCN(C3CCCC3)CC2)cc1 (centres undefined)	0	0	0	0
CCc1ccc(S(=O)(=O)/N=C2\C=C(Nc3ccc(O)cc3)C(=O)c3ccccc32)cc1	86	0	0	?

Screening data deposited in PubChem by several laboratories.
